Converted amounts (≈) assume the structure as drawn. The source made the active and inactive calls. No cut-off for these calls is given here.
What was measured:
[1] = target: Histone deacetylase (Homo sapiens) (UniProt Q13547+O15379+Q9UBN7+Q92769+Q9UQL6+Q8WUI4+Q9BY41+Q96DB2+P56524+Q9UKV0+Q969S8); experiment: Inhibition of HDAC in human MDA-MB-231 cells assessed as stimulation of histone H3 acetylation at 5 uM incubated for 24 hrs by Western blot; type: cell-based
Method in brief: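 MDA-MB-231 cells in 35-mm dishes, dosed 24 h at graded concentrations, then trypsinized and PBS-washed. Lysed in RIPA (50 mM Tris-HCl pH 7.5, protease and phosphatase inhibitors) for 30 min at 4 °C, then cleared at 12,000g. Lysate, 60 μg protein by BCA, run on SDS-PAGE and PVDF. Blotted with anti-acetyl-histone H3 and HRP anti-rabbit, read by ECL.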

CCRF-CEM = experiment: Growth inhibition of human CCRF-CEM cells after 72 hrs by MTS assay; type: functional
HL-60(TB) = experiment: cells; type: functional; details: Homo sapiens, HL-60, 72 h
K562 = experiment: cells; type: functional; details: Homo sapiens, K562, 72 h
MOLT-4 = experiment: Growth inhibition of human MOLT4 cells after 72 hrs by MTS assay; type: functional; details: MOLT-4, 72 h
SR = experiment: Growth inhibition of human SR cells after 72 hrs by MTS assay; type: functional
A549 = experiment: cells; type: functional; details: Homo sapiens, A549, 72 h
EKVX = experiment: cells; type: functional; details: Homo sapiens, 72 h
HOP-92 = experiment: cells; type: functional; details: Homo sapiens, HOP-92, 72 h
NCI-H226 = experiment: cells; type: functional; details: Homo sapiens, NCI-H226, 72 h
NCI-H23 = experiment: cells; type: functional; details: Homo sapiens, NCI-H23, 72 h
NCI-H322M = experiment: Growth inhibition of human NCI-H322M cells after 72 hrs by MTS assay; type: functional
NCI-H460 = experiment: Growth inhibition of human NCI-H460 cells after 72 hrs by MTS assay; type: functional; details: NCI-H460, 72 h
NCI-H522 = experiment: cells; type: functional; details: Homo sapiens, NCI-H522, 72 h
HCT-116 = experiment: Growth inhibition of human HCT116 cells after 72 hrs by MTS assay; type: functional; details: HCT-116, 72 h
HT-29 = experiment: Growth inhibition of human HT-29 cells after 72 hrs by MTS assay; type: functional; details: HT-29, 72 h
SW-620 = experiment: cells; type: functional; details: Homo sapiens, SW-620, 72 h
IGROV-1 = experiment: cells; type: functional; details: Homo sapiens, IGROV-1, 72 h
OVCAR-3 = experiment: cells; type: functional; details: Homo sapiens, OVCAR-3, 72 h
OVCAR-4 = experiment: cells; type: functional; details: Homo sapiens, OVCAR-4, 72 h
OVCAR-5 = experiment: Growth inhibition of human OVCAR5 cells after 72 hrs by MTS assay; type: functional; details: OVCAR-5, 72 h
OVCAR-8 = experiment: cells; type: functional; details: Homo sapiens, OVCAR-8, 72 h
cells [2] = type: functional; details: Homo sapiens, NCI/ADR-RES, 72 h
SK-OV-3 = experiment: cells; type: functional; details: Homo sapiens, SK-OV-3, 72 h
SF-268 = experiment: cells; type: functional; details: Homo sapiens, SF-268, 72 h
SNB-19 = experiment: cells; type: functional; details: Homo sapiens, SNB-19, 72 h
LOX IMVI = experiment: cells; type: functional; details: Homo sapiens, 72 h
M14 = experiment: cells; type: functional; details: Homo sapiens, M14, 72 h
MDA-MB-435 = experiment: cells; type: functional; details: Homo sapiens, MDA-MB-435, 72 h
SK-MEL-2 = experiment: cells; type: functional; details: Homo sapiens, SK-MEL-2, 72 h
SK-MEL-28 = experiment: cells; type: functional; details: Homo sapiens, SK-MEL-28, 72 h
SK-MEL-5 = experiment: cells; type: functional; details: Homo sapiens, SK-MEL-5, 72 h
UACC-62 = experiment: Growth inhibition of human UACC62 cells after 72 hrs by MTS assay; type: functional; details: UACC-62, 72 h
786-0 = experiment: cells; type: functional; details: Homo sapiens, 786-0, 72 h
RXF 393 = experiment: cells; type: functional; details: Homo sapiens, RXF 393, 72 h
SN12C = experiment: cells; type: functional; details: Homo sapiens, 72 h
UO-31 = experiment: cells; type: functional; details: Homo sapiens, UO-31, 72 h
MDA-MB-468 = experiment: cells; type: functional; details: Homo sapiens, MDA-MB-468, 72 h
cells [3] = type: functional; details: Homo sapiens, Hs-578T, 72 h
T47D = experiment: cells; type: functional; details: Homo sapiens, 72 h
MDA-MB-231 = experiment: cells; type: functional; details: Homo sapiens, MDA-MB-231, 72 h
MCF7 = experiment: cells; type: functional; details: Homo sapiens, MCF7, 48 h
[4] = Solubility in pH 7.4 PBS buffer; type: physicochemical
[5] = Lipophilicity, log D of the compound in pH 7.4 PBS buffer; type: physicochemical
[6] = Half life in artificial gastric fluid; type: physicochemical
[7] = Half life in artificial intestinal fluid; type: physicochemical
[8] = Half life in mouse plasma; type: ADME, cell-free
[9] = Half life in mouse liver microsomes; type: ADME, Microsome
[10] = Apparent permeability from basolateral to apical side in human Caco2 cells at 10 uM; type: ADME, cell-based; details: Caco-2
Method in brief: (§1)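 Caco-2 monolayers, test compound at 10 μM. Apparent permeability measured in both directions, apical to basolateral and basolateral to apical. Efflux ratio = P_app B to A / P_app A to B. Run by a contract lab following published methods. Mean of three independent triplicate experiments.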

[11] = Apparent permeability from apical to basolateral side in human Caco2 cells at 10 uM; type: ADME, cell-based; details: Caco-2; method in brief: as §1

SMILES: CC(C)[C@@H](c1nc2ccccc2o1)n1cc(/C=C/C(=O)NO)nn1
- histone H3 acetylation activity (active/not active) [1]: Active
- GI50 (CCRF-CEM): 110 nM
- GI50 (HL-60(TB)): 190 nM
- GI50 (K562): 88 nM
- GI50 (MOLT-4): 72 nM
- GI50 (SR): 90 nM
- GI50 (A549): 160 nM
- GI50 (EKVX): 240 nM
- GI50 (HOP-92): 10 nM
- GI50 (NCI-H226): 540 nM
- GI50 (NCI-H23): 140 nM
- GI50 (NCI-H322M): 140 nM
- GI50 (NCI-H460): 150 nM
- GI50 (NCI-H522): 13 nM
- GI50 (HCT-116): 38 nM
- GI50 (HT-29): 79 nM
- GI50 (SW-620): 130 nM
- GI50 (IGROV-1): 56 nM
- GI50 (OVCAR-3): 220 nM
- GI50 (OVCAR-4): 700 nM
- GI50 (OVCAR-5): 140 nM
- GI50 (OVCAR-8): 84 nM
- GI50 (cells [2]): 27 nM
- GI50 (SK-OV-3): 140 nM
- GI50 (SF-268): 330 nM
- GI50 (SNB-19): 430 nM
- GI50 (LOX IMVI): 44 nM
- GI50 (M14): 180 nM
- GI50 (MDA-MB-435): 91 nM
- GI50 (SK-MEL-2): 87 nM
- GI50 (SK-MEL-28): 220 nM
- GI50 (SK-MEL-5): 100 nM
- GI50 (UACC-62): 140 nM
- GI50 (786-0): 170 nM
- GI50 (RXF 393): 180 nM
- GI50 (SN12C): 360 nM
- GI50 (UO-31): 60 nM
- GI50 (MDA-MB-468): 150 nM
- GI50 (cells [3]): 580 nM
- GI50 (T47D): 51 nM
- GI50 (MDA-MB-231): 520 nM
- GI50 (MCF7): 180 nM
- solubility [4]: 20 µg/mL (≈ 61.1 µM)
- logD [5]: 2
- half-life [6]: 9.4 h
- half-life [7]: > 24 h
- half-life [8]: 32 h
- half-life [9]: 3.25 h
- Papp B→A at 10 µM [10]: 7.61 ×10⁻⁶ cm/s
- Papp A→B at 10 µM [11]: 6.61 ×10⁻⁶ cm/s
